Assays:
Format in all cases: functional
[1] = organism: Homo sapiens; experiment: Percentage of judgments reporting an aftertaste at a concentration of 1000 ppm
Method in brief: (§1)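 Trained judges tasted aqueous solutions of the compounds, which had to be ≥95 weight percent pure and to have passed mutagenicity and single oral dose toxicity screening. The value is the percentage of panel judgments reporting an aftertaste. Where given, its character is recorded as sweet, bitter or bitter-sweet.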

[2] = organism: Homo sapiens; experiment: Number of taste judgments per compound
[3] = organism: Homo sapiens; experiment: Experimentally determined perceived intensity of compound at a concentration of 1000 ppm (mean value)
Method in brief: (§2)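 Trained human sensory panel of judges tasted aqueous solutions of the compound. Samples had to be ≥95 weight % pure (HPLC, proton titration, Karl Fischer), non-mutagenic in five Salmonella typhimurium strains with and without microsomal activation, and non-toxic in a single-oral-dose mouse test. Perceived intensity (Ip) was read from time–intensity curves at 4- or 6-s intervals and averaged. Outliers at the 95% level were rejected by t-value. Values reported as mean (2Sm).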

[4] = organism: Homo sapiens; experiment: Salty character at a concentration of 260 ppm (mean value)
[5] = organism: Homo sapiens; experiment: Sweet character at a concentration of 260 ppm (mean value)
[6] = organism: Homo sapiens; experiment: Intensity calculated on a molar basis relative to a 0.25 M sucrose solution at a concentration of 260 ppm (mean value)
Method in brief: (§3)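 Trained human judges tasted aqueous solutions of the test compound; compounds were first required to be ≥95 weight percent pure and free of mutagenicity (five Salmonella typhimurium strains, ± microsomal activation) and of single oral dose mouse toxicity. Molar intensity I_m = perceived intensity × (0.25 M sucrose / compound molar concentration). The mean is reported with 2S_m limits; outliers were rejected at 95% confidence by t-value.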

[7] = organism: Homo sapiens; experiment: Bitter character at a concentration of 260 ppm (mean value)
Method in brief: (§4)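 Trained human panel tasted aqueous solutions. Each judge reported whether there was an aftertaste and its character (sweet, bitter or bitter-sweet). The value is the percentage of judgments reporting a bitter aftertaste.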

[8] = organism: Homo sapiens; experiment: Other taste character at a concentration of 260 ppm (mean value)
Method in brief: (§5)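 Trained human sensory panel (Swartz method) tasted dilute aqueous solutions of the compounds, which had to be ≥95 weight percent pure and free of mutagenicity and toxicity. Taste character is reported as the mean value with 2S_m limits. Data deviating excessively at the 95% confidence level were rejected by the t-value method.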

[9] = organism: Homo sapiens; experiment: Sour character at a concentration of 260 ppm (mean value)
[10] = organism: Homo sapiens; experiment: Percentage of judgments reporting an aftertaste at a concentration of 260 ppm and character thereof; method in brief: as §1
[11] = organism: Homo sapiens; experiment: Intensity calculated on a weight basis relative to an 85500 ppm sucrose solution at a concentration of 260 ppm (mean value)
Method in brief: (§6)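 Trained human panel tasted aqueous solutions of purity-checked (≥95 weight percent) compounds cleared for mutagenicity and mouse oral toxicity. Weight-basis intensity I_w = perceived intensity × (85500 ppm sucrose / compound concentration in ppm). The mean is reported with 2S_m limits; data deviating excessively at 95% confidence were rejected by the t-value method.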

[12] = organism: Homo sapiens; experiment: Experimentally determined perceived intensity of compound at a concentration of 260 ppm (mean value); method in brief: as §2
[13] = organism: Homo sapiens; experiment: Sweet / Bitter character at a concentration of 260 ppm (mean value); 94/6
[14] = organism: Homo sapiens; experiment: Sweet character at a concentration of 244 ppm (mean value)
[15] = organism: Homo sapiens; experiment: Salty character at a concentration of 244 ppm (mean value)
[16] = organism: Homo sapiens; experiment: Other taste character at a concentration of 244 ppm (mean value); method in brief: as §5
[17] = organism: Homo sapiens; experiment: Percentage of judgments reporting an aftertaste at a concentration of 244 ppm and character thereof; Bitter; method in brief: as §1
[18] = organism: Homo sapiens; experiment: Intensity calculated on a molar basis relative to a 0.25 M sucrose solution at a concentration of 244 ppm (mean value); method in brief: as §3
[19] = organism: Homo sapiens; experiment: Bitter character at a concentration of 244 ppm (mean value); method in brief: as §4
[20] = organism: Homo sapiens; experiment: Intensity calculated on a weight basis relative to an 85500 ppm sucrose solution at a concentration of 244 ppm (mean value); method in brief: as §6
[21] = organism: Homo sapiens; experiment: Experimentally determined perceived intensity of compound at a concentration of 244 ppm (mean value); method in brief: as §2
[22] = organism: Homo sapiens; experiment: Sour character at a concentration of 244 ppm (mean value)
[23] = organism: Homo sapiens; experiment: Sweet / Bitter character at a concentration of 244 ppm (mean value)
[24] = organism: Homo sapiens; experiment: Intensity calculated on a weight basis relative to an 85500 ppm sucrose solution at a concentration of 33.4 ppm (mean value); method in brief: as §6
[25] = organism: Homo sapiens; experiment: Sweet / Bitter character at a concentration of 33.4 ppm (mean value); 66/34
[26] = organism: Homo sapiens; experiment: Percentage of judgments reporting an aftertaste at a concentration of 33.4 ppm and character thereof
[27] = organism: Homo sapiens; experiment: Experimentally determined perceived intensity of compound at a concentration of 33.4 ppm (mean value); method in brief: as §2
[28] = organism: Homo sapiens; experiment: Other taste character at a concentration of 33.4 ppm (mean value); method in brief: as §5
[29] = organism: Homo sapiens; experiment: Intensity calculated on a molar basis relative to a 0.25 M sucrose solution at a concentration of 33.4 ppm (mean value); method in brief: as §3
[30] = organism: Homo sapiens; experiment: Sour character at a concentration of 33.4 ppm (mean value)
[31] = organism: Homo sapiens; experiment: Salty character at a concentration of 33.4 ppm (mean value)
[32] = organism: Homo sapiens; experiment: Bitter character at a concentration of 33.4 ppm (mean value); method in brief: as §4
[33] = organism: Homo sapiens; experiment: Sweet character at a concentration of 33.4 ppm (mean value)
[34] = organism: Homo sapiens; experiment: Sweet / Bitter character at a concentration of 251 ppm (mean value); 51/49
[35] = organism: Homo sapiens; experiment: Percentage of judgments reporting an aftertaste at a concentration of 251 ppm and character thereof
Method in brief: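 Trained human sensory panel; compounds tasted in aqueous solution. Before panel work, compounds had to be ≥95 weight percent pure (HPLC, proton titration, Karl Fischer) and free of mutagenicity (five Salmonella typhimurium strains, ± microsomal activation) and single oral dose mouse toxicity. Value is the percentage of judgments reporting an aftertaste, with its character recorded as sweet, bitter or bitter-sweet.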

[36] = organism: Homo sapiens; experiment: Other taste character at a concentration of 251 ppm (mean value); method in brief: as §5
[37] = organism: Homo sapiens; experiment: Experimentally determined perceived intensity of compound at a concentration of 251 ppm (mean value); method in brief: as §2
[38] = organism: Homo sapiens; experiment: Intensity calculated on a molar basis relative to a 0.25 M sucrose solution at a concentration of 251 ppm (mean value); method in brief: as §3
[39] = organism: Homo sapiens; experiment: Salty character at a concentration of 251 ppm (mean value); method in brief: as §5
[40] = organism: Homo sapiens; experiment: Sour character at a concentration of 251 ppm (mean value); method in brief: as §5
[41] = organism: Homo sapiens; experiment: Bitter character at a concentration of 251 ppm (mean value); method in brief: as §4
[42] = organism: Homo sapiens; experiment: Intensity calculated on a weight basis relative to an 85500 ppm sucrose solution at a concentration of 251 ppm (mean value); method in brief: as §6
[43] = organism: Homo sapiens; experiment: Sweet character at a concentration of 251 ppm (mean value); method in brief: as §5

With `COc1ccc(CCC(=O)OC2C[C@](O)(C(=O)O)C[C@@H](O)[C@H]2O)cc1O` (some centres not stated) the Judgments [1] was 0, the Judgments [2] was 1 and the IP [3] was 0.

In the case of `COc1ccc(CCC(=O)c2c(O)cc(OCC(=O)[O-])cc2O)cc1O.[Na+]`, the Taste character [4] is reported as 0, the Taste character [5] is reported as 76 and the Judgments [2] is reported as 12. The IM [6] was 330, the Taste character [7] was 5 and the Taste character [8] was 19. The Taste character [9] was 0, the Judgments [10] was 100 and the IW [11] was 300. The IP [12] was 0.9 and the Taste character [13] was 94.

Work on `COc1ccc(CCC(=O)O)cc1O` yielded a Taste character [14] of 0, a Taste character [15] of 0 and a Taste character [16] of 3. For the same molecule, the Judgments [17] was 50, the Judgments [2] was 8 and the IM [18] was 120. For the same molecule, the Taste character [19] was 28, the IW [20] was 210 and the IP [21] was 0.6. The Taste character [22] was 69 and the Taste character [23] was 0.

For `COc1ccc(C2CC(=O)c3c(O)cccc3O2)cc1O` (configuration not stated), the IW [24] was 1700, the Taste character [25] was 66 and the Judgments [2] was 8. For the same molecule, the Judgments [26] was 42, the IP [27] was 0.68 and the Taste character [28] was 0. It also gave an IM [29] of 1400, a Taste character [30] of 6 and a Taste character [31] of 0. For the same molecule, the Taste character [32] was 32 and the Taste character [33] was 62.

For `CCCOc1ccc(CCC(=O)c2c(O)cc(OCC(=O)[O-])cc2O)cc1O.[Na+]`, the Taste character [34] was 51, the Judgments [35] was 100 and the Judgments [2] was 12. It also gave a Taste character [36] of 23, an IP [37] of 0.72 and an IM [38] of 300. It also gave a Taste character [39] of 0, a Taste character [40] of 0 and a Taste character [41] of 38. It also gave an IW [42] of 240 and a Taste character [43] of 39.

From ChEMBL document CHEMBL1121813, “Dihydrochalcone sweeteners. A study of the atypical temporal phenomena” (1981)
